Screens as filed in PubChem BioAssay.
Sampled rows, rich in hits. Any-hit rate of the full collection: about 3.7%.
hERG protect = hERG (human) protection from proarrhythmic block; Q12809; CHO-hERG, FluxOR thallium flux, dofetilide IC70 present; activation (rescue from dofetilide block), less the hit threshold, % at 10 µM; 0.51% of 310,000 active;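 active = activation above the mean of controls blocked by dofetilide plus 5 SD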;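 note: thallium influx through hERG after potassium depolarization seen as dye fluorescence rise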
KCNK9 block = blocks the human KCNK9 two-pore domain potassium channel; HEK293 KCNK9, FluxOR thallium flux fluorescence; stronger effect = lower value; B-score at 10 µM; 1.2% of 310,000 active;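 active = ratio B-score over 3 SD below the library mean, with starting fluorescence within 5 SD of its mean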;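 note: negative B-score means less thallium flux so channel inhibition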
KCNK3 block = human KCNK3 channel inhibition, primary screen; O14649; CHO-KCNK3 thallium flux, FluxOR fluorescence; stronger effect = lower value; B-score at 10 µM; 0.84% of 340,000 active; AID 602410;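 active = B-score under library mean minus 4 SD, starting fluorescence ratio at most library mean plus 5 SD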;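 note: more negative B-score means stronger inhibition of thallium flux through KCNK3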
KCNQ1 block = blocks the human KCNQ1 potassium channel | 1.3% of 310,000 active | B-score at 10 µM | P51787 | CHO-K1 KCNQ1, FluxOR thallium flux fluorescence; stronger effect = higher value;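 active = compounds whose thallium flux B-score, printed positive for inhibition, exceeds three library SD while starting fluorescence stays within three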;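 note: channel opened by potassium depolarization with thallium stimulus after 20 min compound exposure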
Kir21 block = Kir2.1 (mouse) channel inhibition; HEK293-Kir2.1, FluxOR thallium flux fluorescence; stronger effect = lower value; 0.85% of 310,000 active; P35561; B-score at 10 µM;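 active = fluorescence ratio B-score at or below minus 3 SD of library scores, with starting-brightness B-score within 2 SD, cut at about -4.2 in these data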;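 note: channel flux triggered by added potassium and thallium sulfate stimulus; B-score of peak minus minimum fluorescence over baseline after thallium stimulus; more negative B-score means stronger Kir2.1 block with less thallium influx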
Target sequence (P35561 whole entry, looked up): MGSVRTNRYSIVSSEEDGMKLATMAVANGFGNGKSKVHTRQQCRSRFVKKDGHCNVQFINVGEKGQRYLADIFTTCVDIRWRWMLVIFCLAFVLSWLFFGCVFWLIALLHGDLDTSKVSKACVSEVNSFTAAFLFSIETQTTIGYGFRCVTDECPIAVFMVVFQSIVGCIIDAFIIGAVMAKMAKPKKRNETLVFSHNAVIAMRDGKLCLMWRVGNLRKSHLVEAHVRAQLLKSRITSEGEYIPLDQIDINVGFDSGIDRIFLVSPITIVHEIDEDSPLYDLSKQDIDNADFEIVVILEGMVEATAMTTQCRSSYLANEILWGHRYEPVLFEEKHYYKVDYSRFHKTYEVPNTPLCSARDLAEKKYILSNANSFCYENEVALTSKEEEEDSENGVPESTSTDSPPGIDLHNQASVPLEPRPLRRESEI
KCNQ1 pot = potentiators or activators of human KCNQ1 potassium channel; P51787; CHO-K1 KCNQ1, thallium flux FluxOR fluorescence; stronger effect = higher value; B-score at 10 µM; 0.35% of 310,000 active;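 active = fluorescence ratio B-score, a plate-corrected score, at least three library SD, with initial intensity B-score within 5 SD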
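Material: CHO-K1 cells stably expressing KCNQ1. Medium: assay buffer for compound exposure, DMSO matched across wells. Reagent: K+/Tl+ depolarizing stimulus. Compound dosing: single-concentration screen. Times: 37 °C overnight plating, 90-min dark dye load, 20-min compound pretreatment. Technique: FluxOR Tl+ flux fluorescence.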
KCNK3 confirm = confirmation of human KCNK3 two-pore domain potassium channel inhibitors; shares compounds with KCNK3 block; CHO-KCNK3 thallium flux, FluxOR fluorescence; 0% buffer, 100% carvedilol maximal block; AID 651638; 99% of 2,400 active; ratio percent of control, % at 10 µM;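 active = ratio percent of control, averaged over triplicates, above buffer control mean plus 5 SD, cut at about 64% in these data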;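 note: ratio is the fluorescence rise from min to max over baseline after thallium stimulus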
KCNK3 uninduced = counter-screen for KCNK3 inhibitors: effect in non-induced cells; shares compounds with KCNK3 block; non-induced KCNK3 parental cells, FluxOR thallium flux; stronger effect = lower value; thallium flux ratio (lower = more inhibition) at 10 µM; 40% of 2,400 active;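 active = thallium flux ratio, averaged over three wells, more than 5 SD below the buffer control mean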;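 note: host cells are CHO cells without KCNK3 induction; ratio is peak minus trough fluorescence over baseline then normalized to buffer controls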
* hit, by the source's call; i = inactive; · = no result given.

SMILES	hERG protect	KCNK9 block	KCNK3 block	KCNQ1 block	Kir21 block	KCNQ1 pot	KCNK3 confirm	KCNK3 uninduced
COc1ccc(C(=O)n2nc(C)cc2C)cc1OC	-5	i	i	i	-0.3	i	·	·
COc1ccc(/C=N/NC(=O)c2cc(-c3ccccc3OC)nc3ccccc23)cc1COC(C)=O	-10	i	-11*	i	1.9	i	97*	i
CCOC(=O)CNC(=S)N(Cc1ccco1)Cc1ccccc1Cl	-7	i	-10*	i	-0.32	i	124*	i
O=C(COc1ccccc1)Nc1nnc(-c2ccc3c(c2)CCCC3)o1	-17	i	i	i	-2.1	i	·	·
O=C(CSc1ccccc1Cl)N1CCC(c2nc3ccccc3s2)CC1	-8	i	-9.8*	i	1.2	i	107*	i
N#Cc1cc2cc3ccccc3nc2n2c(=O)c3ccccc3nc12	-9	i	-9.6*	i	-2.5	i	122*	0.12*
COc1ccc(Cl)cc1Nc1nc(C)nc2c1nnn2Cc1ccccc1	-5	i	i	i	-0.4	i	·	·
CN(C)CCCN=Cc1c(O)n(Cc2ccccc2)c(=O)c2ccccc12	-11	-7.2*	-11*	i	-3.1	i	98*	i
Cc1cccc(OCCOC(=O)c2c(-c3ccccc3)noc2C)c1	-7	i	-13*	i	2.1	i	108*	i
C[C@H](CO)N1C[C@H](C)[C@@H](CN(C)CC2CC2)Oc2c(NC(=O)Cc3ccccc3)cccc2C1=O	·	·	i	·	·	·	·	·
CCC(C(=O)NCCC1=CCCCC1)n1nc(C)c2c(C)n(-c3ccccc3)nc2c1=O (stereo not given)	-9	i	-8.8*	i	1.5	i	89*	i
Cc1ccc(NC(=O)N2CCCC2C(=O)NCCc2ccccc2)cc1 (stereo not given)	-11	i	i	i	0.78	i	·	·
CCOc1ccc(NC(=O)C(=O)NCCN2CCN(S(=O)(=O)c3ccc(C)cc3)CC2)cc1	-6	i	i	i	0.06	i	·	·
N#Cc1c(N)nc(SCC(=O)OCc2ccccc2)c(C#N)c1-c1ccco1	-8	i	-11*	i	-0.79	i	87*	i
c1ccc(Nc2nc(N3CCCC3)nc(N3CCCC3)n2)cc1	-13	i	i	i	-0.58	i	·	·
CN(C)/C=N/c1nc(-c2ccc3c(c2)OCO3)cs1	-4	i	i	i	-1.1	i	·	·
O=C(Nc1ccc(Br)cc1F)c1ccc2c(c1)N(Cc1ccccc1)C(=O)CS2=O (stereo not given)	-6	i	-13*	i	-1.2	i	100*	i
CCCOc1cc(C)c(S(=O)(=O)NCc2cccs2)cc1C	·	·	i	·	·	·	·	·
COc1ccccc1CNC(=O)c1sccc1-c1ccccc1	-7	i	-10*	i	-6.6*	i	103*	i
Cc1cc(N2C3CCC2CC(O)(c2ccc(F)cc2)C3)nc(-c2ccccc2)n1 (stereo not given)	-9	i	-10*	i	-0.99	i	101*	0.15*
CCOc1cc(C(=S)N2CCOCC2)ccc1OC(=O)c1ccccc1	-8	i	-8.9*	i	-2.9	i	92*	i
CCCCNC(=S)N1CCN(C(c2ccccc2)c2ccccc2)CC1	-28	-6.8*	-11*	i	-1.1	i	93*	0.11*
O=[N+]([O-])C(=C1SCCS1)C(=C(Cl)Cl)N1CCCCC1	-4	i	-11*	i	1.2	i	105*	i
CCCN(CC(=O)Nc1ccccc1C)C(=O)C1CC(=O)N(c2ccc(CC)cc2)C1 (stereo not given)	·	·	i	·	·	·	·	·
Cc1cc2n(n1)C(c1ccc3c(c1)OCO3)Nc1ccccc1-2 (stereo not given)	-17	i	i	i	1.5	i	·	·
SMILES	hERG protect	KCNK9 block	KCNK3 block	KCNQ1 block	Kir21 block	KCNQ1 pot	KCNK3 confirm	KCNK3 uninduced
CCOC(=O)C1=C(C)OC(N)=C(C#N)C1c1cc(OC)c2c(c1)OCO2 (stereo not given)	-10	i	-9.7*	i	-1.4	i	94*	i
Cc1ccc(NC(=O)C(=O)c2c(-c3ccccc3)cc3ccccn23)cc1S(=O)(=O)N1CCOCC1	-10	i	-10*	i	-1.4	i	113*	i
O=C(OCC(=O)N(Cc1ccccc1)Cc1ccccc1)c1ccccc1O	·	·	i	·	·	·	·	·
Cc1ccc(CSc2nc3c(c(N(C)C)n2)CCCC3)cc1	-4	i	-8.9*	i	-0.49	i	139*	0.12*
CS(=O)(=O)N(CC(=O)N1CCCC1)c1cc(C(F)(F)F)ccc1Cl	-20	i	i	i	0.42	i	·	·
O=C(c1cccs1)N1N=C(c2ccc(O)cc2)CC1c1ccccc1 (stereo not given)	-4	i	i	i	-0.01	i	·	·
C=CCn1c(C)cc(C(=O)COc2ccc(N(C)S(=O)(=O)c3ccc(NC(C)=O)cc3)cc2)c1C	·	·	-12*	·	·	·	105*	i
Cc1ccc(NC(=O)CNc2cccc(S(=O)(=O)N3CCCCC3)c2)cc1F	-17	-7.6*	i	i	-3.2	i	96*	i
O=C(COC(=O)c1cccc2ccccc12)Nc1cccnc1Cl	-4	i	i	i	0.56	i	·	·
CCOc1ccc(-c2nc(CSCC(=O)N3CCN(c4cccc(OC)c4)CC3)c(C)o2)cc1	-15	i	-12*	i	1.1	i	138*	0.15*
CCCCn1nc(C(=O)N(C)CC(=O)Nc2ccc(F)c(F)c2F)ccc1=O	·	·	i	·	·	·	·	·
Cc1cc(O)c(C(C)C)cc1C1(c2cc(C(C)C)c(O)cc2C)OC(=O)c2ccccc21	-1	i	-9.1*	i	-3.1	i	120*	0.15*
CCOC(=O)C1=C(CC)Nc2ccccc2N=C1NC(=O)c1cc(C)on1	·	·	i	·	·	·	·	·
Cc1sc2ncnc(N3CCN(S(=O)(=O)c4ccc(F)cc4)CC3)c2c1C	-11	i	-11*	i	-0.92	i	124*	0.16*
Cc1ccc2c(c1)N(C(=O)CCC(=O)N1CCN(c3ccccc3)CC1)CCO2	-11	i	i	i	0.02	i	·	·
COc1ccc(-c2nc3ccccn3c2CN2CCN(c3ccccc3F)CC2)cc1	-10	i	-8.8*	i	1.1	i	106*	0.16*
